Reference: ChEMBL document CHEMBL4680121, “Development of (4-methoxyphenyl)-1H-tetrazol-5-amine regioisomers as a new class of selective antitubercular agents” (Eur J Med Chem, 2020)
Converted amounts (≈) assume the structure as drawn.

Columns and labels:
[1] = system: Klebsiella pneumoniae; assay: Antibacterial activity against Klebsiella pneumoniae ATCC 10031 assessed as bacterial growth inhibition measured after 18 hrs by two-fold serial microdilution method; format: functional
Method in brief: (§1)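 Two-fold serial broth microdilution in MH II medium following modified CLSI procedures. Compounds were dissolved in DMSO and diluted in medium to at most 1% solvent, tested from 0.03125 to 512 μg/ml. Final inoculum 10^6 CFU/ml. MIC was taken as the lowest concentration with no visible growth after 18 h at 35 °C.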

[2] = system: Staphylococcus aureus; assay: Antibacterial activity against Staphylococcus aureus NCTC 4163 assessed as bacterial growth inhibition measured after 18 hrs by two-fold serial microdilution method; format: functional; method in brief: as §1
[3] = system: Mycobacterium tuberculosis; assay: Antitubercular activity against Mycobacterium tuberculosis H37Rv ATCC 25618 assessed as inhibition of microbial growth by classical test tube method; format: functional
Method in brief: (§2)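 Classical test-tube serial dilution in Youmans' modified Proskauer–Beck liquid medium with 10% bovine serum. Inoculum came from 14-day-old cultures. Compounds were given as DMSO solutions (stock 10 mg/ml), diluted geometrically in medium to 3.1–100 µg/ml, and incubated at 37 °C. MIC is the minimum concentration inhibiting growth relative to a no-compound control.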

[4] = system: Mycobacterium tuberculosis; assay: Antitubercular activity against Mycobacterium tuberculosis Spec.192 assessed as inhibition of microbial growth by classical test tube method; format: functional; method in brief: as §2
[5] = system: Escherichia coli; assay: Antibacterial activity against Escherichia coli ATCC 25922 assessed as bacterial growth inhibition measured after 18 hrs by two-fold serial microdilution method; format: functional; method in brief: as §1
[6] = system: Staphylococcus epidermidis; assay: Antibacterial activity against Staphylococcus epidermidis ATCC 1457 assessed as bacterial growth inhibition measured after 18 hrs by two-fold serial microdilution method; format: functional; method in brief: as §1
[7] = system: Pseudomonas aeruginosa; assay: Antibacterial activity against Pseudomonas aeruginosa PAO1 assessed as bacterial growth inhibition measured after 18 hrs by two-fold serial microdilution method; format: functional; method in brief: as §1
[8] = system: Staphylococcus aureus; assay: Antibacterial activity against Staphylococcus aureus ATCC 6538 assessed as bacterial growth inhibition measured after 18 hrs by two-fold serial microdilution method; format: functional; method in brief: as §1
[9] = system: Staphylococcus epidermidis; assay: Antibacterial activity against Staphylococcus epidermidis ATCC 35984/RP62A assessed as bacterial growth inhibition measured after 18 hrs by two-fold serial microdilution method; format: functional; method in brief: as §1
[10] = system: Staphylococcus epidermidis; assay: Antibacterial activity against Staphylococcus epidermidis ATCC 12228 assessed as bacterial growth inhibition measured after 18 hrs by two-fold serial microdilution method; format: functional; method in brief: as §1
[11] = system: Pseudomonas aeruginosa; assay: Antibacterial activity against Pseudomonas aeruginosa NCTC 6749 assessed as bacterial growth inhibition measured after 18 hrs by two-fold serial microdilution method; format: functional; method in brief: as §1
[12] = system: Proteus vulgaris; assay: Antibacterial activity against Proteus vulgaris NCTC 4635 assessed as bacterial growth inhibition measured after 18 hrs by two-fold serial microdilution method; format: functional; method in brief: as §1
[13] = system: Mycobacterium intracellulare; assay: Antimycobacterial activity against Mycobacterium intracellulare assessed as inhibition of microbial growth incubated for 1 week by MABA method; format: functional; conditions: 168 h, time 1 weeks
Method in brief: (§3)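 Microplate Alamar Blue assay using two-fold serial microdilution in Middlebrook 7H9 broth with 10% OADC, compounds 0.125–512 µg/ml from DMSO stocks. Inoculum came from fresh LJ culture, was adjusted to McFarland 1 and diluted 1:20. Plates were incubated 1 week at 37 °C, Alamar blue was added and plates were re-incubated 24 h. MIC was the lowest concentration preventing the blue-to-pink change. Each plate carried growth and sterile controls.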

[14] = system: V79; assay: Cytotoxicity against Chinese Hamster V79 cells assessed as reduction in cell viability at 100 uM measured after 72 hrs by MTT assay; format: cell-based, Cricetulus griseus; conditions: v79, 72 h
Method in brief: (§4)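 MTT viability assay on cells grown in DMEM with 10% heat-inactivated FBS, penicillin/streptomycin and 20 mM HEPES at 37 °C/5% CO2. Cells were seeded at 1×10^4 per well and allowed to adhere for 24 h, then the medium was refreshed. Compounds were added at 20–140 μM for 72 h at 37 °C, followed by MTT (0.5 mg/mL in serum-free medium) for 4 h. Untreated cells served as control. IC50 is the concentration giving 50% growth inhibition versus control.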

[15] = system: V79; assay: Cytotoxicity against Chinese Hamster V79 cells assessed as reduction in cell viability measured after 72 hrs by MTT assay; format: cell-based; conditions: Cricetulus griseus, V79, 72 h; method in brief: as §4
[16] = system: Mycobacterium scrofulaceum; assay: Potency index, ratio of isoniazid MIC to test compound MIC for antibacterial activity against Mycobacterium scrofulaceum assessed as inhibition of microbial growth incubated for 1 week by MABA method; format: functional; conditions: time 1 weeks
[17] = system: HaCaT; assay: Cytotoxicity against human HaCaT cells assessed as reduction in cell viability at 100 uM measured after 72 hrs by MTT assay; format: cell-based; method in brief: as §4
[18] = system: HaCaT; assay: Cytotoxicity against human HaCaT cells assessed as reduction in cell viability measured after 72 hrs by MTT assay; format: cell-based; method in brief: as §4
[19] = system: Mycobacterium kansasii; assay: Antibacterial activity against Mycobacterium kansasii assessed as inhibition of microbial growth incubated for 1 week by MABA method; format: functional; conditions: 168 h, time 1 weeks; method in brief: as §3
[20] = system: Mycolicibacterium fortuitum; assay: Antibacterial activity against Mycobacterium fortuitum assessed as inhibition of microbial growth incubated for 1 week by MABA method; format: functional; conditions: 168 h, time 1 weeks; method in brief: as §3
[21] = system: Mycobacterium tuberculosis; assay: Antitubercular activity against Mycobacterium tuberculosis Spec.192 assessed as inhibition of microbial growth incubated for 1 week by MABA method; format: functional; conditions: Mycobacterium tuberculosis, 192, 168 h; time 1 weeks
Method in brief: (§5)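 Microplate Alamar Blue assay in Middlebrook 7H9 broth with 10% OADC. Inoculum from fresh LJ culture was adjusted to McFarland 1 and diluted 1:20. DMSO stocks were two-fold serially diluted to final 0.125–512 µg/ml, with growth and sterile controls. Plates ran 1 week at 37 °C, then Alamar blue was added for 24 h. MIC is the lowest concentration preventing the blue-to-pink change.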

[22] = system: Mycobacterium scrofulaceum; assay: Antibacterial activity against Mycobacterium scrofulaceum assessed as inhibition of microbial growth incubated for 1 week by MABA method; format: functional; conditions: 168 h, time 1 weeks; method in brief: as §3
[23] = system: Mycobacterium tuberculosis; assay: Antitubercular activity against Mycobacterium tuberculosis H37Rv ATCC 25618 assessed as inhibition of microbial growth incubated for 1 week by MABA method; format: functional; conditions: H37Rv ATCC 25618, 168 h, time 1 weeks; method in brief: as §5
[24] = system: Mycobacterium xenopi; assay: Antibacterial activity against Mycobacterium xenopi assessed as inhibition of microbial growth incubated for 1 week by MABA method; format: functional; conditions: 168 h, time 1 weeks; method in brief: as §3
[25] = system: Mycobacterium avium; assay: Antimycobacterial activity against Mycobacterium avium assessed as inhibition of microbial growth incubated for 1 week by MABA method; format: functional; conditions: 168 h, time 1 weeks; method in brief: as §5

| SMILES | MIC [1] | MIC [2] | MIC [3] | MIC [4] | MIC [5] | MIC [6] | MIC [7] | MIC [8] | MIC [9] | MIC [10] | MIC [11] | MIC [12] | other results |
| --- | --- | --- | --- | --- | --- | --- | --- | --- | --- | --- | --- | --- | --- |
| COc1ccc(NC(S)=Nc2ccc(F)cc2)cc1 | > 256 mg/L | > 256 mg/L | 50 mg/L | 100 mg/L | > 256 mg/L | > 256 mg/L | > 256 mg/L | > 256 mg/L | > 256 mg/L | > 256 mg/L | > 256 mg/L | > 256 mg/L |  |
| COc1ccc(NC(=S)Nc2cccc(Cl)c2)cc1 | > 256 mg/L | > 256 mg/L | 100 mg/L | 100 mg/L | > 256 mg/L | > 256 mg/L | > 256 mg/L | > 256 mg/L | > 256 mg/L | > 256 mg/L | > 256 mg/L | > 256 mg/L |  |
| COc1ccc(Nc2nnnn2-c2cccc(Cl)c2)cc1 | > 256 mg/L | > 256 mg/L |  |  | > 256 mg/L | > 256 mg/L | > 256 mg/L | > 256 mg/L | > 256 mg/L | > 256 mg/L | > 256 mg/L | > 256 mg/L | MIC [13]: 128 mg/L; Activity [14]: Non-Toxic; IC50 [15]: 124 µM; Ratio [16]: 32; Activity [17]: Non-Toxic; IC50 [18]: 103 µM; MIC [19]: 512 mg/L; MIC [20]: 512 mg/L; MIC [21]: 8 mg/L; MIC [22]: 2 mg/L; MIC [23]: 8 mg/L; MIC [24]: 512 mg/L; MIC [25]: 64 mg/L |
| COc1ccc(-n2nnnc2Nc2cccc(F)c2)cc1 | > 256 mg/L | 128 mg/L (≈ 449 µM) |  |  | > 256 mg/L | 256 mg/L (≈ 897 µM) | > 256 mg/L | 64 mg/L (≈ 224 µM) | 128 mg/L (≈ 449 µM) | 32 mg/L (≈ 112 µM) | > 256 mg/L | > 256 mg/L | MIC [13]: 64 mg/L; Activity [14]: Non-Toxic; IC50 [15]: 248 µM; Ratio [16]: 4; Activity [17]: Non-Toxic; IC50 [18]: 127 µM; MIC [19]: 512 mg/L; MIC [20]: 256 mg/L; MIC [21]: 8 mg/L; MIC [22]: 16 mg/L; MIC [23]: 8 mg/L; MIC [24]: 512 mg/L; MIC [25]: 128 mg/L |
| COc1ccc(NC(=S)Nc2ccc(Cl)cc2)cc1 | > 256 mg/L | > 256 mg/L | 50 mg/L | 50 mg/L | > 256 mg/L | > 256 mg/L | > 256 mg/L | > 256 mg/L | > 256 mg/L | > 256 mg/L | > 256 mg/L | > 256 mg/L |  |
| COc1ccc(NC(=S)Nc2cccc(Br)c2)cc1 | > 256 mg/L | > 256 mg/L | 50 mg/L | 50 mg/L | > 256 mg/L | > 256 mg/L | > 256 mg/L | > 256 mg/L | > 256 mg/L | > 256 mg/L | > 256 mg/L | > 256 mg/L |  |
| COc1ccc(NC(=S)Nc2ccccc2Br)cc1 | > 256 mg/L | > 256 mg/L | 50 mg/L | 50 mg/L | > 256 mg/L | > 256 mg/L | > 256 mg/L | > 256 mg/L | > 256 mg/L | > 256 mg/L | > 256 mg/L | > 256 mg/L |  |
| COc1ccc(NC(=S)Nc2ccc(Br)cc2)cc1 | > 256 mg/L | > 256 mg/L | 25 mg/L | 25 mg/L | > 256 mg/L | > 256 mg/L | > 256 mg/L | > 256 mg/L | > 256 mg/L | > 256 mg/L | > 256 mg/L | > 256 mg/L |  |
